Read-outs that look alike come from different tables or passages of the source. Values belong to the molecule of their own block, whether it stands above or below them.
How the values were obtained:
[1] = tested on: nifedipine oxidation (NFO) activity; format: in vitro ADME, rat; details: rat, probe nifedipine; for IC50: rat hepatic (liver) microsomes, IC50, NFO activity, Liver, ingredient, 10-min NADPH-fortified pre-incubation; for inhibition at 100 µM: rat hepatic and intestinal microsomes
[2] = cited from earlier work; for Cmax: read-out: Cmax levels of plasma, rats orally treated with a single dose of 8 g/kg lyophilized SMS
[3] = rat plasma; nifedipine 3 mg/kg oral; control group (water)
[4] = tested on: nifedipine oxidation (NFO) activities in rat hepatic microsomes; format: in vitro ADME; details: read-out: IC50, NFO activity, Liver; ingredient; 10-min NADPH-fortified pre-incubation
[5] = tested on: nifedipine oxidation (NFO) activities in rat intestinal microsomes; format: in vitro ADME; details: read-out: IC50, NFO activity, Intestine; ingredient; 10-min NADPH-fortified pre-incubation
human CYP3A4 [6] = target: T1, human CYP3A4 (Homo sapiens, UniProt P08684, S18F); format: in vitro ADME; details: for Ratio IC50(+)/IC50(−): IC50 shift after 10-min pre-incubation; for IC50: NFO activity; for Predicted threshold of unbound inhibitor concentration causing a 2-fold AUC increase: high-throughput method from IC50 values
human CYP3A4 [7] = target: T1, human CYP3A4; experiment: Time-dependent inactivation kinetics of human CYP3A4; format: in vitro ADME
Method in brief: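 Recombinant CYP3A4 was pre-incubated with NADPH and test compound (DMSO vehicle) for varying times, and residual NFO was measured. K_app is the slope of ln % remaining activity versus time. k_inact and K_I came from nonlinear fit of K_app = k_inact·I/(I+K_I), with double-reciprocal starting values. The partition ratio came from titrating remaining activity after 30-min incubation against inhibitor:CYP3A4 molar ratio. […] Means of three determinations.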

human CYP3A4 [8] = target: T1, human CYP3A4; experiment: Dialysis experiment, remaining NFO activity; format: in vitro ADME; details: 30-min NADPH-fortified pre-incubation
Method in brief: (§1)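 E. coli membranes co-expressing human CYP3A4 and CPR (20 nM) were incubated 30 min at 37 °C with 3–20 μM test compound and an NADPH-generating system (pH 7.4), with DMSO vehicle controls. They were dialysed (10 kDa) at 4 °C against phosphate/0.1 mM EDTA with three 30-min buffer changes. […] Means of three determinations.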

[9] = target: T2, NADPH-P450 reductase (CPR) (Homo sapiens, UniProt P16435); experiment: Dialysis experiment, CPR activity; format: in vitro ADME; details: recombinant CYP3A4 system
T2 sequence (P16435 1-677): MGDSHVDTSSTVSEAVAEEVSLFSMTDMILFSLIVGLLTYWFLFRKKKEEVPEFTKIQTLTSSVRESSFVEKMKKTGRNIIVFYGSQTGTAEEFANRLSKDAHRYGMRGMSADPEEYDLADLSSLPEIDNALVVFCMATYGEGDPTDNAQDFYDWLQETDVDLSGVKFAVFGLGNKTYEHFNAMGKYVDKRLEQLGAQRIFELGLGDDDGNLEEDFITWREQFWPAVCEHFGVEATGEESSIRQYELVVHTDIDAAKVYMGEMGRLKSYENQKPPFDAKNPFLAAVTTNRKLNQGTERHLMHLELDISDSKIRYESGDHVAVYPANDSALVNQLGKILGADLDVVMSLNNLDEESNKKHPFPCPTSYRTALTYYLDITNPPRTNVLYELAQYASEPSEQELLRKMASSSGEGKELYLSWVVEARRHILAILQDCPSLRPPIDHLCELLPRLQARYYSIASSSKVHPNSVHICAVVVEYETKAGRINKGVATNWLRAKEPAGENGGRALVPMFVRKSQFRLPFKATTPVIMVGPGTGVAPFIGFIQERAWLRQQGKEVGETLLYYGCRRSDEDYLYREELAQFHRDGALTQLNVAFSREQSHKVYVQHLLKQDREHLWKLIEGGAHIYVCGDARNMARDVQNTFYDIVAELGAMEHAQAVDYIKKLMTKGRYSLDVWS
Method in brief: as §1

[10] = Literature pharmacokinetics of herbal ingredients in rats; format: in vivo; details: SMS once daily, estimated from half-life
[11] = linear regression of double reciprocal plots (r = 0.97)
[12] = nonlinear regression analysis (r = 0.98)
[13] = IC50(+), 10-min NADPH-fortified pre-incubation
[14] = IC50(−), without pre-incubation
[15] = rats treated with 8 g/kg lyophilized SMS

- IC50 [1]: > 100 µM
- inhibition at 100 µM [1]: ≤ 50%
SMILES: COc1cc(C[C@H]2C(=O)OC[C@@H]2Cc2ccc(OC)c(OC)c2)ccc1O [Arctigenin]

SMILES: CC(C)=CCC/C(C)=C/COc1c2ccoc2cc2oc(=O)ccc12 [Bergamottin, bergamottin, reference compound]
- tmax ([2]; rats): 0.5 h

SMILES: COC(=O)c1c(C)nc(C)c(C(=O)OC)c1-c1ccccc1[N+](=O)[O-] [Dehydronifedipine]
- AUC0−t of dehydronifedipine [3]: 100 ± 10 ng·h/mL
- AUC0−∞ of dehydronifedipine [3]: 130 ± 10 ng·h/mL
- Cmax of dehydronifedipine [3]: 40 ± 10 ng/mL
- t1/2 of dehydronifedipine [3]: 2.36 ± 0.33 h
- tmax of dehydronifedipine [3]: 0.54 ± 0.10 h

- IC50 [1]: > 100 µM
SMILES: CC(C)=CCC[C@](C)(O[C@@H]1O[C@H](CO[C@@H]2O[C@H](CO)[C@@H](O)[C@H](O)[C@H]2O)[C@@H](O)[C@H](O)[C@H]1O)[C@H]1CC[C@]2(C)[C@@H]1[C@H](O)C[C@@H]1[C@@]3(C)CC[C@H](O[C@@H]4O[C@H](CO)[C@@H](O)[C@H](O)[C@H]4O[C@@H]4O[C@H](CO)[C@@H](O)[C@H](O)[C@H]4O)C(C)(C)[C@@H]3CC[C@]12C [Ginsenoside Rb1, ginsenoside Rb1]

- IC50 [1]: 80.2 ± 33.3 µM
SMILES: CC(C)=CCC[C@](C)(O[C@@H]1O[C@H](CO)[C@@H](O)[C@H](O)[C@H]1O)[C@H]1CC[C@]2(C)[C@@H]1[C@H](O)C[C@@H]1[C@@]3(C)CC[C@H](O[C@@H]4O[C@H](CO)[C@@H](O)[C@H](O)[C@H]4O[C@@H]4O[C@H](CO)[C@@H](O)[C@H](O)[C@H]4O)C(C)(C)[C@@H]3CC[C@]12C [Ginsenoside Rd, ginsenoside Rd]

- IC50 [4]: 16.8 ± 2.6 µM
- IC50 [5]: 11.6 ± 0.7 µM
- IC50 (human CYP3A4 [6]; 10-min NADPH-fortified pre-incubation): 17.4 ± 2.1 µM
- IC50 (human CYP3A4 [6]; without pre-incubation): 36.5 ± 7 µM
- Predicted threshold of unbound inhibitor concentration causing a 2-fold AUC increase (human CYP3A4 [6]): 45.0 nM
- partition ratio (human CYP3A4 [7]; 30 min incubation, molar ratio metabolized per CYP3A4 inactivated): 54
- turnover number (human CYP3A4 [7]; 30 min incubation, titration of remaining NFO activity): 55
- apparent KI (human CYP3A4 [7]; [11]): 9.1 µM
- kinact (human CYP3A4 [7]; [11]): 0.058 min⁻¹
- apparent KI (human CYP3A4 [7]; [12]): 13.3 ± 5.9 µM
- kinact (human CYP3A4 [7]; [12]): 0.068 ± 0.009 min⁻¹
- predicted threshold for causing a 2-fold increase in AUC (human CYP3A4 [7]; using inhibition constants (inactivation kinetics)): 79.7 nM
- inhibition of NFO after dialysis (human CYP3A4 [8]): could not be restored
- CPR activity before or after dialysis [9]: not affected
SMILES: Cc1c(O)c(C)c2c(c1O)C(=O)[C@H](Cc1ccc3c(c1)OCO3)CO2 [Methylophiopogonanone A, methylophiopogonanone A]
- Ratio IC50(+)/IC50(−) (human CYP3A4 [6]): 0.48
- half-life ([2]; rats treated with Qingzao Jiufei decoction (4.6 g/kg)): 8 to 9 h

- IC50 [4]: > 100 µM
- IC50 [5]: > 100 µM
SMILES: C[C@@H]1CC[C@@]2(OC1)O[C@H]1C[C@H]3[C@@H]4CC=C5C[C@@H](O)C[C@@H](O[C@@H]6O[C@H](C)[C@H](O)[C@H](O[C@@H]7OC[C@@H](O)[C@H](O)[C@H]7O)[C@H]6O[C@@H]6O[C@@H](C)[C@H](O)[C@@H](O)[C@H]6O)[C@]5(C)[C@H]4CC[C@]3(C)[C@H]1[C@@H]2C [Ophiopogonin D, ophiopogonin D]

- IC50 [1]: > 100 µM
SMILES: CC1(C)CCC[C@](C)([C@H]2CC[C@]3(C)[C@@H]2[C@H](O)C[C@@H]2[C@@]4(C)CC[C@H](O)C(C)(C)[C@@H]4[C@@H](O)C[C@]23C)O1 [Panaxatriol, panaxatriol]

- IC50 [4]: > 100 µM
- IC50 [5]: > 100 µM
SMILES: CC(C)=CCC[C@](C)(O)[C@H]1CC[C@]2(C)[C@@H]1[C@H](O)C[C@@H]1[C@@]3(C)CC[C@H](O)C(C)(C)[C@@H]3[C@@H](O)C[C@]12C [Protopanaxatriol, protopanaxatriol]

- IC50 [1]: > 100 µM
- inhibition at 100 µM [1]: ≤ 50%
SMILES: C[C@@H]1CC[C@@]2(OC1)O[C@H]1C[C@H]3[C@@H]4CC=C5C[C@@H](O)C[C@@H](O)[C@]5(C)[C@H]4CC[C@]3(C)[C@H]1[C@@H]2C [Ruscogenin, ruscogenin]

- IC50 [5]: 8.9 ± 1.4 µM
- IC50 (human CYP3A4 [6]; [13]): 1.5 ± 0.2 µM
- IC50 (human CYP3A4 [6]; [14]): 6.1 ± 1.4 µM
- Predicted threshold of unbound inhibitor concentration causing a 2-fold AUC increase (human CYP3A4 [6]): 7.69 nM
SMILES: COc1cc2c(c(OC)c1OC)-c1c(cc3c(c1OC)OCO3)CC(C)C(C)C2 (centres unmarked) [Schisandrin B]
- Ratio IC50(+)/IC50(−) (human CYP3A4 [6]): 0.25
- tmax ([2]; SMS (8 g/kg)-treated rats): 1.6 h
- tmax ([2]; Schisandra Fructus extract (5 g/kg)-treated rats): 4.1 h
- half-life [2, 15]: 7 h
- Cmax [2]: 28.6 nM

- IC50 (human CYP3A4 [6]; [13]): 0.06 ± 0.01 µM
- IC50 (human CYP3A4 [6]; [14]): 0.17 ± 0.05 µM
- Predicted threshold of unbound inhibitor concentration causing a 2-fold AUC increase (human CYP3A4 [6]): 0.34 nM
- time required for accumulating to reach the steady-state [10]: at least 8 days
SMILES: COc1cc2c(c(OC)c1OC)-c1c(cc3c(c1OC)OCO3)C[C@H](C)[C@](C)(O)[C@H]2OC(=O)c1ccccc1 [Schisantherin A, schisantherin A]
- Ratio IC50(+)/IC50(−) (human CYP3A4 [6]): 0.35
- tmax ([2]; SMS (8 g/kg)-treated rats): 2.3 h
- half-life [2, 15]: 30 h
- Cmax [2]: 7.1 nM
